{"source": "paper PMC9359741", "about": "(Clinical Cancer Research, 2022)", "assay_type_in_all_cases": "in vivo, human", "key": {"[1]": {"test_system": "CSF-1R", "test": "Phase 2 pharmacodynamic biomarkers", "settings": "cycle 1 day 15 compared with cycle 1 day 1", "summary_of_the_method": "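Blood was drawn for serum CSF-1 and CTX, plus serum osteoprotegerin and non-classical monocytes in Phase 2. Urine was collected for NTX. Samples were taken pre-dose on cycle 1 days 1, 8 and 15, on day 1 of later cycles and at discontinuation. Mean change on cycle 1 day 15 versus cycle 1 day 1 was summarized descriptively, with outliers excluded.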"}, "[2]": {"test_system": "pancreatic ductal adenocarcinoma (PDA)", "test": "Phase 2 efficacy", "summary_of_the_method": "(§1)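 Oral test compound 300 mg QD plus anti-PD-1 antibody 200 mg IV Q3W. PD-1/PD-L1 IR cohort: progression on anti-PD-1/PD-L1 (RECIST or irRC). prOVCA cohort: progression ≤6 months after ≥4 platinum cycles. PDA cohort: ≥1 prior systemic line. Investigator assessed best response per RECIST v1.1 and irRC. ORR used confirmed responses with Clopper–Pearson 95% CI; all dosed patients. Screening tissue was profiled for MSI/MMR, TMB and gene expression.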"}, "[3]": {"test_system": "PD-1/PD-L1 inhibitor-refractory advanced solid tumors", "test": "Phase 2 efficacy", "settings": "PD-1/PD-L1 IR", "summary_of_the_method": "as §1"}}, "note": "Where “and” joins values, the source holds several entries; their conditions need not be identical. Identical values can stand only once."}
{"smiles": "Cc1cccc(Cn2nc(C3CC3)c3c(NC(=O)c4cnc5cc(OCCN6CCN(C)CC6)ccn45)cccc32)n1", "note": "[ARRY-382]", "values": [{"measurement": "Change in mean CTX or NTX", "setting": "[1]", "result": "no significant changes"}, {"measurement": "Median OS", "setting": "[2]; PDA", "result": "2.2 (95% CI, 1.5–4.9) months"}, {"measurement": "Median PFS", "setting": "[2]; PDA", "result": "1.4 (95% CI, 0.9–2.8) months"}, {"measurement": "Median irPFS per irRC", "setting": "[2]; PDA", "result": "1.3 (95% CI, 0.9–2.7) months"}, {"measurement": "DOR of confirmed PR", "setting": "[2]; PDA cohort, 1 patient (MSI-Stable, TMB-Low, PD-L1 negative)", "result": 2.4, "unit": "months"}, {"measurement": "Best overall response: CR", "setting": "[2]; PDA, N = 27", "result": "0 (0.0) n (%)"}, {"measurement": "Best overall response: NE", "setting": "[2]; PDA, N = 27", "result": "14 (51.9) n (%)"}, {"measurement": "Best overall response: PD", "setting": "[2]; PDA, N = 27", "result": "7 (25.9%) n (%) and 7 (25.9) n (%)"}, {"measurement": "Best overall response: PR", "setting": "[2]; PDA, N = 27", "result": "1 (3.7) n (%)"}, {"measurement": "Best overall response: SD", "setting": "[2]; PDA, N = 27", "result": "5 (18.5) n (%)"}, {"measurement": "Immune-related best overall response: CR", "setting": "[2]; PDA, N = 27", "result": "0 (0.0) n (%)"}, {"measurement": "Immune-related best overall response: NE", "setting": "[2]; PDA, N = 27", "result": "19 (70.4) n (%)"}, {"measurement": "Immune-related best overall response: PD", "setting": "[2]; PDA, N = 27", "result": "0 (0.0) n (%)"}, {"measurement": "Immune-related best overall response: PR", "setting": "[2]; PDA, N = 27", "result": "1 (3.7) n (%)"}, {"measurement": "Immune-related best overall response: SD", "setting": "[2]; PDA, N = 27", "result": "7 (25.9) n (%)"}, {"measurement": "ORR, % (95% CI)", "setting": "[2]; confirmed, PDA, N = 27", "result": "3.7 (0.1–19.0) %"}, {"measurement": "ir-ORR, % (95% CI)", "setting": "[2]; confirmed, PDA, N = 27", "result": "3.7 (0.1–19.0) %"}, {"measurement": "Median OS", "setting": "[3]", "result": "12.4 (95% CI, 3.6–NR) months"}, {"measurement": "Median PFS", "setting": "[3]", "result": "1.6 (95% CI, 1.3–4.4) months"}, {"measurement": "Median irPFS per irRC", "setting": "[3]", "result": "1.5 (95% CI, 1.3–4.3) months"}, {"measurement": "Best overall response: CR", "setting": "[3]; N = 19", "result": "0 (0.0) n (%)"}, {"measurement": "Best overall response: NE", "setting": "[3]; N = 19", "result": "2 (10.5) n (%)"}, {"measurement": "Best overall response: PD", "setting": "[3]; N = 19", "result": "9 (47.4%) n (%) and 9 (47.4) n (%)"}, {"measurement": "Best overall response: PR", "setting": "[3]; N = 19", "result": "0 (0.0) n (%)"}, {"measurement": "Best overall response: SD", "setting": "[3]; N = 19", "result": "8 (42.1%) n (%) and 8 (42.1) n (%)"}, {"measurement": "Immune-related best overall response: CR", "setting": "[3]; N = 19", "result": "0 (0.0) n (%)"}, {"measurement": "Immune-related best overall response: NE", "setting": "[3]; N = 19", "result": "11 (57.9) n (%)"}, {"measurement": "Immune-related best overall response: PD", "setting": "[3]; N = 19", "result": "1 (5.3) n (%)"}, {"measurement": "Immune-related best overall response: PR", "setting": "[3]; N = 19", "result": "0 (0.0) n (%)"}, {"measurement": "Immune-related best overall response: SD", "setting": "[3]; N = 19", "result": "7 (36.8) n (%)"}, {"measurement": "ORR, % (95% CI)", "setting": "[3]; confirmed, N = 19", "result": "0.0 (0.0–17.6) %"}, {"measurement": "ir-ORR, % (95% CI)", "setting": "[3]; confirmed, N = 19", "result": "0.0 (0.0–17.6) %"}]}
